PMC3882305 (The Pediatric Infectious Disease Journal, 2013)
Like-named read-outs stand apart in the source and are kept apart here. One block for each compound: values may come before it.

Key:
HIV-1 [1] = details: ITT (missing = failure), cited from earlier work
[2] = Steady-state plasma APV/RTV/FPV pharmacokinetics in HIV-1-infected children; type: in vivo
Procedure, shortened: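 Dosing used FPV 50 mg/mL oral suspension or 700 mg tablets (≥39 kg), with RTV 80 mg/mL solution or 100 mg capsules (≥33 kg). At week 2, intensive sampling was taken at 0, 1, 2, 4, 6, 8 and 12 h postdose, plus predose samples every 4–12 weeks. Noncompartmental AUC(0–τ), Cmax, Cτ and CL/F were calculated; actual dose had to be within 10% of nominal. Log-transformed mixed-effect ANOVA gave geometric LS mean ratios (90% CI) versus historical healthy adults on FPV 1400 mg BID (n=190) or FPV/RTV 700/100 mg BID (n=159).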

HIV [3] = details: once-daily, cited from earlier work
HIV [4] = details: mostly PI-experienced, aged 6 to 17 years; time to loss of virologic response; cited from earlier work
[5] = study APV20003, cited from earlier work
[6] = Safety: adverse events, laboratory abnormalities, growth; type: in vivo, HIV-1–infected children; details: for subjects with at least 1 drug-related AE: 2- to <6-year olds (FPV/RTV 2/19; FPV 12/20); for change in median height and weight Z scores: week 48; for subjects with an AE leading to permanent discontinuation of study drug and withdrawal from the study: whole treatment group; for subjects reporting AEs: whole treatment group (FPV 19/20; FPV/RTV 83/89); for subjects with at least 1 drug-related grade 2–4 AE: whole treatment group (FPV/RTV 10/89; FPV 2/20)
Procedure, shortened: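 AEs, growth parameters, hematology and clinical chemistry including a lipid panel were assessed every 4–12 weeks, with follow-up 4 weeks after withdrawal. Severity was graded by the DAIDS Toxicity Table (2004). All study drug was stopped for grade 3/4 AE or toxicity unless clearly unrelated.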

CD4+ cell = CD4+ cell response; type: in vivo, HIV-1–infected children; details: week 48; for median CD4+ cell count change from baseline / median percentage CD4+ cell count change from baseline: whole treatment group
Procedure, shortened: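 Lymphocyte subsets were monitored every 4–12 weeks in children given twice-daily FPV ± RTV with an NRTI background, with visits at weeks 2, 4, 8, 12, 16, 24, 36 and 48. CD4+ cell count and CD4+ percentage at week 48 were expressed as change from baseline and summarized as medians.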

HIV-1 [7] = experiment: Antiviral response: plasma HIV-1 RNA <400 copies/mL, ITT; type: in vivo, HIV-1–infected children
Procedure, shortened: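 Children aged 2–18 years received twice-daily FPV ± RTV plus 2 or 3 active NRTIs, with plasma HIV-1 RNA measured every 4–12 weeks. The ITT (exposed) population was all subjects with ≥1 documented dose. In the snapshot analysis, response at each visit was taken from the last HIV-1 RNA within the visit window. Missing data counted as nonresponse, as did switching or adding background ART, unless toxicity-driven before week 2.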

[8] = 2- to <6-year olds (FPV 10/20, all grade 1; FPV/RTV 1/19, grade 2)

Compound: lopinavir (LPV)/RTV [LPV/RTV]
subjects with HIV-1 RNA <400 copies/mL after 48 weeks (HIV-1 [1]; ART-naïve): 88%
subjects with HIV-1 RNA <400 copies/mL after 48 weeks (HIV-1 [1]; PI-experienced/NRTI-experienced): 58%
subjects with HIV-1 RNA <400 copies/mL after 48 weeks (HIV-1 [1]; PI-naïve/NRTI-experienced): 84%

Compound: COC(=O)N[C@H](C(=O)N[C@@H](Cc1ccccc1)[C@@H](O)CN(Cc1ccc(-c2ccccn2)cc1)NC(=O)[C@@H](NC(=O)OC)C(C)(C)C)C(C)(C)C [RTV-boosted atazanavir, atazanavir]
response rate for HIV RNA <400 copies/mL at week 48 (HIV [3]; ART-experienced 6- to <18-year olds (8/25)): 32%
response rate for HIV RNA <400 copies/mL at week 48 (HIV [3]; ART-naïve 6- to <18-year olds (14/16)): 88%

Compound: CC(C)CN(C[C@@H](O)[C@H](Cc1ccccc1)NC(=O)O[C@H]1CO[C@H]2OCC[C@H]21)S(=O)(=O)c1ccc(N)cc1 [RTV-boosted darunavir, darunavir]
children achieving a viral load of <400 copies/mL at week 48 (HIV [4]): 59%

Compound: CC(C)CN(C[C@@H](OP(=O)(O)O)[C@H](Cc1ccccc1)NC(=O)O[C@H]1CCOC1)S(=O)(=O)c1ccc(N)cc1 [FPV, Fosamprenavir]
plasma amprenavir exposures compared with 1400 mg twice-daily in adults ([2]; 30 mg/kg twice-daily, 2- to <6-year olds): higher
samples with undetectable plasma FPV prodrug concentrations ([2]; plasma): 98%
APV exposures compared with adults receiving FPV/RTV 1400/200 mg QD ([5]; 6- to 18-year-old children, 30/6 mg/kg QD): comparable
incidence of drug-related vomiting [6, 8]: 50%
subjects with at least 1 drug-related AE [6]: 60%
grade 3/4 hypertriglyceridemia, raised total cholesterol or raised low density lipoprotein cholesterol ([6]; FPV group): no grade 3/4 reports
change in median height and weight Z scores [6]: Small increases
subjects with an AE leading to permanent discontinuation of study drug and withdrawal from the study [6]: none
subjects reporting AEs [6]: 95%
subjects with at least 1 drug-related grade 2–4 AE [6]: 10%
median CD4+ cell count change from baseline (CD4+ cell): 340 cells/mm^3
median percentage CD4+ cell count change from baseline (CD4+ cell): 8%
subjects with HIV-1 RNA <400 copies/mL at week 48 (HIV-1 [7]; FPV treatment group (PI-naïve, 2 to <6 yr), snapshot analysis): 60%

The next lines start with results.

plasma RTV Cτ ([2]; RTV 3 mg/kg BID in combination with FPV, across the age groups): higher
Compound: CC(C)c1nc(CN(C)C(=O)N[C@H](C(=O)N[C@@H](Cc2ccccc2)C[C@H](O)[C@H](Cc2ccccc2)NC(=O)OCc2cncs2)C(C)C)cs1 [RTV, ritonavir]

APV AUC(0–τ) and Cmax compared with adults receiving FPV/RTV 700/100 mg BID ([2]; FPV/RTV 15/3 mg/kg BID, 6- to <12-year olds and 12- to 18-year olds): lower
higher plasma APV AUC(0–τ), Cmax and Cτ values than historical adults receiving FPV/RTV 700/100 mg BID ([2]; FPV/RTV 23/3 mg/kg BID, 2- to <6-year olds): approximately 50%
plasma APV exposures compared with the historical adult population ([2]; FPV/RTV 700/100 mg BID, 12- to 18-year-old subjects ≥39 kg): similar
Compound: fosamprenavir/ritonavir [FPV/RTV]
lower APV exposure than adults receiving FPV/RTV 1400/200 mg QD ([5]; 2- to <6-year-old children, FPV/RTV 30/6 mg/kg QD): ~ 28%
incidence of drug-related vomiting [6, 8]: 5%
subjects with at least 1 drug-related AE [6]: 11%
incidence of drug-related vomiting ([6]; 6- to <12-year olds (9/30; 7 grade 1 and 2 grade 2)): 30%
subjects with drug-related AEs ([6]; 6- to <12-year olds (13/30)): 43%
AEs leading to permanent discontinuation of study drug ([6]; 6- to <12-year olds (hypertriglyceridemia)): 1
incidence of drug-related vomiting ([6]; 12- to 18-year olds (3/40, all grade 1)): 8%
subjects with drug-related AEs ([6]; 12- to 18-year olds (15/40)): 38%
AEs leading to permanent discontinuation of study drug ([6]; 12- to 18-year olds (adverse drug reaction and pyelonephritis)): 2
grade 3/4 hypertriglyceridemia ([6]; FPV/RTV group): no reports
grade 2–4 diarrhea ([6]; FPV/RTV group (2/89)): 2%
grade 3 increases in total cholesterol ([6]; FPV/RTV group (2 subjects)): 5%
grade 2–4 vomiting ([6]; FPV/RTV group (3/89)): 3%
grade 3 increases in low density lipoprotein cholesterol ([6]; FPV/RTV group (4 subjects)): 9%
drug-related nausea ([6]; adolescent group (6/40)): 15%
drug-related diarrhea ([6]; adolescent group (7/40)): 18%
change in median height and weight Z scores [6]: Small increases
subjects with an AE leading to permanent discontinuation of study drug and withdrawal from the study [6]: Four
subjects reporting AEs [6]: 93%
subjects with at least 1 drug-related grade 2–4 AE [6]: 11%
median CD4+ cell count change (CD4+ cell; 2- to <6-year olds): 174 cells/mm^3
percentage CD4+ cell count change (CD4+ cell; 2- to <6-year olds): 10%
median CD4+ cell count change (CD4+ cell; 6- to <12-year olds): 210 cells/mm^3
percentage CD4+ cell count change (CD4+ cell; 6- to <12-year olds): 7%
median CD4+ cell count change (CD4+ cell; 12- to 18-year olds): 140 cells/mm^3
percentage CD4+ cell count change (CD4+ cell; 12- to 18-year olds): 7%
median CD4+ cell count change from baseline (CD4+ cell): 190 cells/mm^3
median percentage CD4+ cell count change from baseline (CD4+ cell): 8%
subjects with HIV-1 RNA <400 copies/mL at week 48 (HIV-1 [7]; 2- to <6-year olds (14/19)): 74%
subjects with HIV-1 RNA <400 copies/mL at week 48 (HIV-1 [7]; 6- to <12-year-old (16/30)): 53%
subjects with HIV-1 RNA <400 copies/mL at week 48 (HIV-1 [7]; 12- to 18-year-old (25/40)): 63%
subjects with HIV-1 RNA <400 copies/mL at week 48 (HIV-1 [7]; ART-naïve subjects, snapshot analysis): 83%
subjects with HIV-1 RNA <400 copies/mL at week 48 (HIV-1 [7]; PI-experienced subjects, snapshot analysis): 48%
subjects with HIV-1 RNA <400 copies/mL at week 48 (HIV-1 [7]; PI-naïve/NRTI-experienced subjects, snapshot analysis): 65%
subjects with HIV-1 RNA <400 copies/mL at week 48 (HIV-1 [7]; range across age groups, intent-to-treat [exposed], snapshot analysis): 53–74%
